The source of these data is ChEMBL document CHEMBL4229488, “Secondary carbamate linker can facilitate the sustained release of dopamine from brain-targeted prodrug” (Bioorg Med Chem Lett, 2018).

Data set [1] is described as follows: Stability in pH 7.4 isotonic tris buffer assessed as parent compound remaining after 6 hrs by HPLC analysis. It counts as physicochemical. Conditions: read-out: Stability. Summed up:
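Chemical hydrolysis was run at 37 °C in isotonic Tris-HCl buffer at pH 7.4. The percentage of intact parent was measured after 6 h.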

Data set [2] can be described thus: Stability in 75% rat plasma assessed as parent compound remaining after 6 hrs by HPLC analysis. It counts as ADME, cell-free. Particulars: read-out: Stability. The essentials: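 Incubated at 37 °C in 75% rat plasma, alongside isotonic Tris-HCl buffer (pH 7.4) and 10% rat liver homogenate. The read-out was the percentage of intact parent compound after 6 h, taken as conversion to dopamine.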

A short description of data set [3]: Stability in 10% rat liver homogenates assessed as parent compound remaining after 6 hrs by HPLC analysis. It is filed as ADME, tissue-based. Particulars: for remaining at 6 h: 10% rat liver homogenate, read-out: Stability. Summed up:
(§1)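 Conversion of the compound was followed at 37 °C in 10% rat liver homogenate. The intact parent was tracked over time up to 6 h, and half-life or the percentage remaining at 6 h was taken from this.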

The target of data set [4] is T1, Large neutral amino acids transporter small subunit 1 (Homo sapiens, UniProt Q01650). In words: Inhibition of LAT1-mediated [14C]-L-leucine uptake in human MCF7 cells after 5 mins by liquid scintillation counting method. It is filed as cell-based.
T1 sequence (Q01650 whole entry): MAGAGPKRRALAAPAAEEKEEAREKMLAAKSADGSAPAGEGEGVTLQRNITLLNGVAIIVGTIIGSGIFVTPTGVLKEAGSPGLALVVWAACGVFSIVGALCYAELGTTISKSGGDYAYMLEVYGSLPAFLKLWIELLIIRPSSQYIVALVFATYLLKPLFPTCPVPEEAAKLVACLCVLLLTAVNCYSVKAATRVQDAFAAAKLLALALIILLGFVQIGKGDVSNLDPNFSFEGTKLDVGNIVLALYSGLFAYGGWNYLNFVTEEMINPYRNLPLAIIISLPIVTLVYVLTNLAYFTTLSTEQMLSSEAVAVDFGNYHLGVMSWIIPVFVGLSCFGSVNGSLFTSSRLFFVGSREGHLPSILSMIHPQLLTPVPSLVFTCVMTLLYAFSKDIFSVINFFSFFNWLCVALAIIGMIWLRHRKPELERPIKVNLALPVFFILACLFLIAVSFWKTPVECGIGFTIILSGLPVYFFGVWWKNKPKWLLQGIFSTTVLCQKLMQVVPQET
For data set [5], the target named is T1, Large neutral amino acids transporter small subunit 1. In words: Drug uptake in human MCF7 cells assessed as LAT1-mediated drug transportation rate at 25 to 50 uM after 10 mins by LC-MS analysis. It is filed as ADME, cell-based. Particulars: mcf7, 10 min.
The nature of data set [6]: Half life in 10% rat liver homogenate by HPLC method. It is filed as ADME, tissue-based. Summed up: as §1
Data set [7] deals with T1, Large neutral amino acids transporter small subunit 1. The data set is described as follows: Drug uptake in human MCF7 cells assessed as LAT1-mediated drug transportation rate at 3.125 to 100 uM after 10 mins by LC-MS analysis. Conditions: mcf7, 10 min. It is filed as ADME, cell-based.
The nature of data set [8]: Half-life in human in presence of AADC inhibitor carbidopa. It counts as ADME, organism-based. Particulars: in vivo.
Data set [9] can be described thus: Half-life in human in presence of COMT inhibitor entacapone. It is filed as ADME, organism-based. Conditions: in vivo.

For the molecule `Cl.NC(Cc1cccc(C(=O)NCCc2ccc(O)c(O)c2)c1)C(=O)O` (stereo not given), the remaining at 6 h was 83.2 to 83.7% in data set [1], 57.4 to 62.7% in data set [2] and 47.7 to 51.9% in data set [3]. For the same molecule, the IC50 – broadly, the concentration at which inhibition is half-maximal – in data set [4] was 32.4 µM. Further, the inhibition entry in [4] was “Dose-dependent effect”. Moreover, the maximum rate (Vmax) – broadly, the top rate of the reaction or transport when substrate is in excess – in data set [5] is given as under 3 pmol/mg/min.

Turning to `Cl.N[C@@H](Cc1ccc(OC(=O)NCCc2ccc(O)c(O)c2)cc1)C(=O)O`, the remaining at 6 h was in the range of 78.1 to 93.1% in data set [1], 40.5 to 60.5% in [2] and 63.2 to 66.5% in data set [3]. Besides, the concentration for half-maximal inhibition (IC50) in data set [4] worked out at 27.7 µM. Also, the inhibition entry in data set [4] was “Dose-dependent effect”. Further, the maximum rate (Vmax) in data set [5] is under 3 pmol/mg/min.

With `N[C@@H](Cc1ccc(O)c(O)c1)C(=O)O` [LEVODOPA], the remaining at 6 h in data set [1] was 99.8 to 103%. The half-life – broadly, the time needed for the level to fall by half in the phase considered – was 15.5 min in data set [6], 60 min in data set [8] and 30 to 90 min in [9]. The Stability result in data set [3] (tissue homogenate, 6 h) is given as “Unstable”. Besides, the concentration for half-maximal inhibition (IC50) in data set [4] was 100 µM. Also, in data set [4], the inhibition entry is “Dose-dependent effect”. In addition, in data set [7], the Vmax is recorded as 2.6 nmol/mg/min.
